# An excerpt weighted towards active compounds, which were near 3.1% of everything screened.
# RBBP9 inhibitor – human RBBP9 hydrolase inhibition; hit rate 0.2% among 220,000; O75884; inhibition, % at 7.94 µM; recombinant RBBP9, FP-Rh probe fluorescence polarization;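 active = inhibition above the campaign mean of all tested compounds plus 3 SD, cut at about 14% in these data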
#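 Measured by – fluorescence polarization · Test system – RBBP9 protein · Input – 2.5 µM RBBP9 dispensing solution, before mixing · Measure – percent inhibition from mP, scaled between DMSO and no-protein wells · Benchmarks – DMSO-treated enzyme wells and wells lacking RBBP9 · Times – preincubation 30 min plus labeling 45 min at 25 °C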
# UHRF1 MBD2 ctr – UHRF1 methyl-DNA binding inhibition. Q96T88. UHRF1 binding to methylated oligo, TR-FRET. inhibition, % at 4.4 µM. hit rate 0.75% among 370,000. AID 687016; in the data active = inhibition above about 21%;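 also: UHRF1 SRA domain binding a hemimethylated CpG hairpin DNA probe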
# MBD2 DNA inh – blocks human MBD2 binding to methylated DNA; Q9UBB5; TR-FRET, MBD2 binding to methylated oligonucleotide; inhibition, % at 4.4 µM; hit rate 0.31% among 370,000; AID 686964; in the data active = inhibition above about 13%
# ABHD5 PLIN5 PPI – inhibitors of human ABHD5-perilipin-5 interaction; hit rate 0.78% among 360,000; Q00G26+Q8WTS1; inhibition, % at 4 µM; Split G. princeps luciferase complementation, luminescence, 4 h;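 active = inhibition above the mean inhibition across every tested compound plus 3 SD, cut at about 22% in these data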
# PRMT1 FP inh – inhibitors of human PRMT1; recombinant PRMT1, activity-based probe fluorescence polarization; inhibition, % at 2.79 µM; hit rate 1.3% among 370,000;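 active = inhibition above about 21% made by adding two undisclosed values, limit read from the data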
# LEDGF integ inh – blocks HIV-1 LEDGF/p75-dependent DNA integration; TR-FRET IN-LEDGF/p75 DNA integration, Eu/Cy5; inhibition, % at 3.7 µM; hit rate 0.64% among 370,000; AID 743269;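 active = inhibition above the screen-wide mean plus 3 SD, cut at about 13% in these data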;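 also: signal is the Cy5 over europium emission ratio at 671 and 618 nm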
# ABHD5 PLIN5 conf – ABHD5-PLIN5 interaction inhibition, confirmed; shares compounds with ABHD5 PLIN5 PPI; biochemical ABHD5-PLIN5 interaction, luminescence; inhibition, % at 4 µM; hit rate 67% among 2,200; AID 651612; in the data active = inhibition above about 23%
# HNF4 counter – counter-screen for ABHD5-PLIN5 inhibitors: HNF4 split-luciferase. AID 651674. HNF4 dimerization, luminescence, biochemical. hit rate 77% among 2,200. shares compounds with ABHD5 PLIN5 PPI. inhibition, % at 4 µM;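 active = mean inhibition across replicate wells exceeding the computed hit threshold, cut at about 13% in these data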;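 also: light from luciferase halves that rejoin when HNF4 fusion proteins dimerize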
# Target sequence (P41235 whole entry, looked up, the tested form may be a part): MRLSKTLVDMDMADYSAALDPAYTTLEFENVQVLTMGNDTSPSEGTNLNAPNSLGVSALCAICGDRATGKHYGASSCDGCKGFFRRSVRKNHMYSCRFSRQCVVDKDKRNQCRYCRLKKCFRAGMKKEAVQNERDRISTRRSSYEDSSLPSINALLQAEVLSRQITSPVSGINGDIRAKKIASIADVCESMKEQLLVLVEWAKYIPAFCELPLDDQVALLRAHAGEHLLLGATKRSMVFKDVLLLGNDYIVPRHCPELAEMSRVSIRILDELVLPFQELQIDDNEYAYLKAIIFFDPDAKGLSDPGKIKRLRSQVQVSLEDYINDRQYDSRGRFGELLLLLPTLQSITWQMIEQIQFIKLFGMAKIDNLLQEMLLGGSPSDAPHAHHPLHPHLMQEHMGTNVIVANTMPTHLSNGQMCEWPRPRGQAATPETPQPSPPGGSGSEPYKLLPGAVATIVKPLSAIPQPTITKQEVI
# A number is an active result; n = inactive; x = no result shown.
SMILES,RBBP9 inhibitor,UHRF1 MBD2 ctr,MBD2 DNA inh,ABHD5 PLIN5 PPI,PRMT1 FP inh,LEDGF integ inh,ABHD5 PLIN5 conf,HNF4 counter
O=C(CSc1nnc(-c2ccc(Cl)cc2)n1Cc1ccco1)c1cccs1,n,n,n,33,23,n,n,14
CC(C)(SC(=S)N1CCCCCC1)C(=O)O,n,n,n,n,n,n,x,x
O=c1[nH][nH]c2c1[C@H](c1ccc(Cl)cc1)O[C@H](C1CC1)C2,x,n,n,23,n,n,38,25
Cc1cc(C(=O)O[C@H]2CCC[C@@]3(C(=O)N(Cc4ccccc4)c4ccccc43)[C@H]2NC(=O)CCc2ccccc2)no1,x,n,n,x,n,n,x,x
CCCCCCCCNS(=O)(=O)/C=C/c1ccc(OC)cc1CNC(=O)OC(C)(C)C,x,n,n,x,n,n,x,x
COC(=O)C1CCC(CNC(=O)C(Cc2ccc3c(c2)OCO3)NC(C)=O)CC1 (configuration not stated),x,n,n,x,n,n,x,x
O=C1c2ccccc2NC(c2ccc(-c3ccc(F)cc3)o2)N1O (configuration not stated),x,n,n,38,n,n,n,13
O=S(=O)(c1ccccc1)N1CCN(S(=O)(=O)c2ccccc2)C1,n,n,n,n,n,n,x,x
O=C1N(CCCO)CCC12CCCCC2,x,n,n,x,n,n,x,x
O=c1[nH]c(/C=C\c2cccc(F)c2)nc(O)c1[N+](=O)[O-],x,n,n,36,n,n,69,54
COc1ccc(-c2ccc(C(=O)Nc3cccc(F)c3)c3occc23)c(C)c1,x,n,n,n,n,n,x,x
CCN(CC)C1CC(=O)N(c2cccc(C)c2)C1=O (configuration not stated),n,x,x,x,x,x,x,x
O=C(NCCc1ccccc1)OCc1cn(Cc2ccccc2C(F)(F)F)nn1,x,n,n,x,n,n,x,x
O=c1c2ccccc2n(Cc2ccno2)n1[C@@H](Cc1ccccc1)Cn1cc(C2CCCC2)nn1,x,n,n,x,n,n,x,x
CCN1C/C(=C/c2ccc(OC)c(O)c2)C(=O)/C(=C/c2ccc(OC)c(O)c2)C1,n,n,n,42,n,n,51,30
COc1cc(/C=C/C(=O)c2ccc(C)c([N+](=O)[O-])c2)cc(OC)c1O,n,n,n,64.9,n,n,78.6,71.6
Cc1ccc(C(=O)/C=C/c2ccccc2[N+](=O)[O-])cc1,n,n,n,51.7,n,n,84.5,78.1
C[C@H]1CN(S(=O)(=O)C(C)(C)C)[C@@H](CCO)/C1=C\c1ccccc1,x,n,n,x,n,n,x,x
CC1CCC/C=C/C(=O)c2c(O)cc(O)cc2CC(=O)O1 (configuration not stated),x,n,n,32,n,n,54,70
O=C(N[C@@H](Cc1cccnc1)C(=O)N1CCC[C@H]1C(=O)NCCc1ccccc1Cl)C1CC1,x,n,n,x,n,n,x,x
C#CC(=O)N(c1ccc(OC)cc1OC)C(C(=O)NC1CCCC1)c1cccs1 (configuration not stated),n,n,n,28,n,n,40,38
CCCCC[C@@H](C)N1C[C@@H](COCc2ccccc2)Oc2cc(N3CC[C@@H](N(C)C)C3)ccc2S1(=O)=O,x,n,n,28,n,n,n,n
O=C(OCC#CCSc1nnc(-c2cccc3ccccc23)o1)C1CCC1,x,n,n,x,n,n,x,x
O=C1C=CC(=O)N1Cc1ccccc1,x,n,n,32,n,n,n,n
CCCc1nc2c(sc3nc4c(cc32)COC(C)(C)C4)c(=O)n1CCN(C)C,n,n,n,n,n,n,x,x
Cc1cccc(C)c1N/C=C/c1onc(C)c1[N+](=O)[O-],n,n,n,n,n,n,x,x
CCCC(=O)Nc1cc(S(=O)(=O)N2CCOCC2)ccc1N1CCCCC1,x,n,n,n,n,n,x,x
O=C(NC1CCCC1)[C@@H]1CCCN1C(=O)[C@@H](NC(=O)N1CCOCC1)C1CCCCC1,x,n,n,x,n,n,x,x
O=C(O)CCCN1C(=O)/C(=C/c2cn(-c3ccccc3)nc2-c2cccs2)SC1=S,n,n,n,37,n,n,n,n
